Experiment [1] concerns Mycobacterium tuberculosis variant bovis BCG. The experiment can be described thus: Antimycobacterial activity against Mycobacterium bovis BCG Pasteur ATCC 35734 assessed as inhibition of mycobacterial growth incubated for 24 hrs by MABA method. The experiment is classed as functional. Conditions: Pasteur ATCC 35734, 24 h.
In experiment [2] the test system is Mycobacterium tuberculosis. Description: Antimycobacterial activity against drug-resistant Mycobacterium tuberculosis isolate MDR1 assessed as inhibition of mycobacterial growth incubated for 9 days. Format: functional. A digest of the protocol:
(§1)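 MIC by HT-SPOTi on Middlebrook 7H10 agar with 0.05% (v/v) glycerol and 10% (v/v) OADC in 96-well format. Compounds dissolved at 50 mg/mL (stock), two-fold serial dilutions, final 500-0.5 µg/mL. Each well spotted with 2 µL early-to-midlog culture (2x10^3 CFU), incubated at 37 °C until distinct spots in control wells. DMSO-only and isoniazid controls; triplicate.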

Experiment [3] relates to Mycobacterium tuberculosis. The experiment can be described thus: Antimycobacterial activity against drug-resistant Mycobacterium tuberculosis isolate MDR2 assessed as inhibition of mycobacterial growth incubated for 9 days. The experiment is classed as functional. A digest of the protocol:
as §1

For experiment [4], the system named is Mycobacterium tuberculosis. Description: Antimycobacterial activity against drug-resistant Mycobacterium tuberculosis isolate MDR2 assessed as inhibition of mycobacterial growth at 500 ug/ml incubated for 9 days. Format: functional, organism-based. A digest of the protocol: as §1
For experiment [5], the system named is Mycobacterium tuberculosis. The experiment can be described thus: Antimycobacterial activity against drug-resistant Mycobacterium tuberculosis isolate MDR1 assessed as inhibition of mycobacterial growth at 500 ug/ml incubated for 9 days. The experiment is classed as functional, organism-based. A digest of the protocol:
as §1

Values after ≈ are worked out from the molar mass of the structure shown. Active and inactive are the calls of the source. No cut-off for these calls is given here.

For the molecule `Cc1c(CNC2CCCCC2)cc(-c2ccc(Cl)cc2)n1-c1ccc(Cl)cc1`, the MIC in experiment [1] turned out to be 4 µg/mL (≈ 9.68 µM).
As to `Cc1cc(CNOCc2ccccc2)c(C)n1-c1ccc(F)cc1`, the MIC in experiment [1] is over 64 µg/mL; in experiment [2] (isolate MDR1, 216 h), 62 µg/mL (≈ 191 µM); in experiment [3] (isolate MDR2, 216 h) it was over 125 µg/mL.
As for `Cc1cc(CNC2CCCCC2)c(C)n1-c1ccc(Cl)cc1`, the MIC in experiment [1] is 0.4 µg/mL (≈ 1.26 µM); in experiment [2] (isolate MDR1, 216 h), 0.5 µg/mL (≈ 1.58 µM); in experiment [3] (isolate MDR2, 216 h), 16 µg/mL (≈ 50.5 µM).
As for `Cc1cc(CNC2C3CC4CC(C3)CC2C4)c(C)n1-c1ccc(Cl)cc1` (stereo not given), the MIC in experiment [1] came out at 2 µg/mL (≈ 5.42 µM); in experiment [2] (isolate MDR1, 216 h), 3.9 µg/mL (≈ 10.6 µM); in experiment [3] (isolate MDR2, 216 h) it was 125 µg/mL (≈ 339 µM).
Consider `Cc1c(CN2CCN(C34CC5CC(CC(C5)C3)C4)CC2)cc(-c2ccc(Cl)cc2)n1-c1ccc(Cl)cc1`, for which the MIC was determined as 2 µg/mL (≈ 3.74 µM) in experiment [1]; 16 µg/mL (≈ 29.9 µM) in experiment [2] (isolate MDR1, 216 h); 62 µg/mL (≈ 116 µM) in experiment [3] (isolate MDR2, 216 h).
For the molecule `Cc1cc(CN2CCN(c3ccccc3)CC2)c(C)n1-c1ccc(Cl)cc1`, the MIC in experiment [1] was 32 µg/mL (≈ 84.2 µM); in experiment [2] (isolate MDR1, 216 h), 31 µg/mL (≈ 81.6 µM); in experiment [3] (isolate MDR2, 216 h) it was over 125 µg/mL.
The matching figures for `Cc1cc(CNCCc2ccccc2)c(C)n1-c1ccc(Cl)cc1`: 16 µg/mL (≈ 47.2 µM), 1.9 µg/mL (≈ 5.61 µM) and 7.8 µg/mL (≈ 23 µM).
Consider `Cc1cc(CNCc2ccccc2)c(C)n1-c1ccc(Cl)cc1`, for which the MIC was 0.5 µg/mL (≈ 1.54 µM) in experiment [1]; 1 µg/mL (≈ 3.08 µM) in experiment [2] (isolate MDR1, 216 h); 3.9 µg/mL (≈ 12 µM) in experiment [3] (isolate MDR2, 216 h).
Consider `Cc1cc(CN2CCN(C3C4CC5CC(C4)CC3C5)CC2)c(C)n1-c1ccccc1F` (stereo not given), for which the MIC in experiment [1] is 1.3 µg/mL (≈ 3.08 µM); in experiment [2] (isolate MDR1, 216 h) it was 7.8 µg/mL (≈ 18.5 µM); in experiment [3] (isolate MDR2, 216 h), 16 µg/mL (≈ 38 µM).
For `Cc1c(CN2CCN(c3ccccc3)CC2)cc(-c2ccc(Cl)cc2)n1-c1ccc(Cl)cc1`, the MIC is 2 µg/mL (≈ 4.2 µM) in experiment [1]; 3.9 µg/mL (≈ 8.19 µM) in experiment [2] (isolate MDR1, 216 h); over 125 µg/mL in experiment [3] (isolate MDR2, 216 h).
As for `Cc1cc(CNCc2ccc(Cl)cc2)c(C)n1-c1ccc(Cl)cc1`, the MIC in experiment [1] was 8 µg/mL (≈ 22.3 µM); in experiment [2] (isolate MDR1, 216 h), 31 µg/mL (≈ 86.3 µM); in experiment [3] (isolate MDR2, 216 h), over 125 µg/mL.
For `Cc1cc(CN2CCN(C34CC5CC(CC(C5)C3)C4)CC2)c(C)n1-c1ccc(Cl)cc1` the same measures were 16 µg/mL (≈ 36.5 µM), 125 µg/mL (≈ 285 µM) and 125 µg/mL (≈ 285 µM).
`Cc1c(CN2CCN(C3CC4CCC3C4)CC2)cc(-c2ccc(Cl)cc2)n1-c1ccc(Cl)cc1` (mixture of isomers): the MIC in experiment [1] came out at 64 µg/mL.
In the case of `Cc1c(CN2CCN(C3C4CC5CC(C4)CC3C5)CC2)cc(-c2ccc(Cl)cc2)n1-c1ccc(Cl)cc1` (stereo not given), the MIC in experiment [1] worked out at 64 µg/mL (≈ 120 µM); in experiment [2] (isolate MDR1, 216 h), 125 µg/mL (≈ 234 µM); in experiment [3] (isolate MDR2, 216 h), 125 µg/mL (≈ 234 µM).
As to `Cc1ccc(CNCc2cc(C)n(-c3ccc(Cl)cc3)c2C)cc1`, the MIC is 4 µg/mL (≈ 11.8 µM) in experiment [1]; 3.9 µg/mL (≈ 11.5 µM) in experiment [2] (isolate MDR1, 216 h); 7.8 µg/mL (≈ 23 µM) in experiment [3] (isolate MDR2, 216 h).
Consider `Cc1c(CN2CCN(C)CC2)cc(-c2ccc(Cl)cc2)n1-c1ccc(Cl)cc1`, for which the MIC in experiment [1] was determined as 0.78 µg/mL (≈ 1.88 µM); in experiment [2] (isolate MDR1, 216 h), 3.9 µg/mL (≈ 9.41 µM); in experiment [3] (isolate MDR2, 216 h), 16 µg/mL (≈ 38.6 µM).
In the case of `CC(C)=CCC/C(C)=C/CNCCNC1C2CC3CC(C2)CC1C3` (stereo not given) [SQ109], in experiment [1], the MIC came to 2 µg/mL (≈ 6.05 µM).
For the molecule `Cc1cc(CNOCc2ccccc2)c(C)n1-c1ccc(Cl)cc1`, the MIC in experiment [1] was over 64 µg/mL; in experiment [2] (isolate MDR1, 216 h), 125 µg/mL (≈ 367 µM). In experiment [3], the MIC entry was “inactive”. Further, the “growth inhibition (GI)” value in experiment [4] was “inactive”.
Turning to `Cc1cc(CN2CCN(C3CCCCC3)CC2)c(C)n1-c1ccc(Cl)cc1`, the MIC in experiment [1] turned out to be 21 µg/mL (≈ 54.4 µM); in experiment [2] (isolate MDR1, 216 h), 7.8 µg/mL (≈ 20.2 µM); in experiment [3] (isolate MDR2, 216 h), 62 µg/mL (≈ 161 µM).
Take `Cc1cc(CN2CCN(C3C4CC5CC(C4)CC3C5)CC2)c(C)n1-c1ccc(Cl)cc1` (stereo not given): the MIC in experiment [1] came out at 3.3 µg/mL (≈ 7.53 µM); in experiment [2] (isolate MDR1, 216 h), 7.8 µg/mL (≈ 17.8 µM); in experiment [3] (isolate MDR2, 216 h), 16 µg/mL (≈ 36.5 µM).
Regarding `Cc1cc(CN2CCN(C3C[C@@H]4CC[C@H]3C4)CC2)c(C)n1-c1ccc(Cl)cc1` (mixture of isomers), the MIC turned out to be 32 µg/mL in experiment [1]; 3.9 µg/mL in experiment [2] (isolate MDR1, 216 h); 31 µg/mL in experiment [3] (isolate MDR2, 216 h).
For `Cc1cccc(-n2c(C)cc(CN3CCN(C4C5CC6CC(C5)CC4C6)CC3)c2C)c1` (stereo not given), the MIC in experiment [1] is 62 µg/mL (≈ 148 µM); in experiment [2] (isolate MDR1, 216 h) it was 31 µg/mL (≈ 74.2 µM); in experiment [3] (isolate MDR2, 216 h) it was 125 µg/mL (≈ 299 µM).
For `Cc1cc(CNCc2ccc(F)cc2)c(C)n1-c1ccc(Cl)cc1`, the MIC turned out to be 0.5 µg/mL (≈ 1.46 µM) in experiment [1] and 16 µg/mL (≈ 46.7 µM) in experiment [3] (isolate MDR2, 216 h). Also, the MIC entry in experiment [2] is “inactive”. The “growth inhibition (GI)” value in experiment [5] was “inactive”.
With `NNC(=O)c1ccncc1` [ISONIAZID], the MIC amounted to 10 µg/mL (≈ 72.9 µM) in experiment [2] (isolate MDR1, 216 h) and 25 µg/mL (≈ 182 µM) in experiment [3] (isolate MDR2, 216 h).
Take `Cc1cc(CNCc2ccccc2)c(C)n1-c1ccc(F)cc1`: the MIC in experiment [1] is 13 µg/mL (≈ 42.2 µM); in experiment [2] (isolate MDR1, 216 h), 7.8 µg/mL (≈ 25.3 µM); in experiment [3] (isolate MDR2, 216 h), 62 µg/mL (≈ 201 µM).
For `Cc1c(CN2CCN(c3ccccc3)CC2)c(CN2CCN(c3ccccc3)CC2)c(C)n1-c1ccc(Cl)cc1` the same measures were over 64 µg/mL, 62 µg/mL (≈ 112 µM) and over 125 µg/mL.
As to `Cc1cc(/C=N\OCc2ccccc2)c(C)n1-c1ccc(Cl)cc1`, the MIC is over 64 µg/mL in experiment [1]; over 125 µg/mL in experiment [2] (isolate MDR1, 216 h); over 125 µg/mL in experiment [3] (isolate MDR2, 216 h).
For `Cc1cc(CN2CCN(C3C4CC5CC(C4)CC3C5)CC2)c(C)n1-c1ccc(C(C)C)cc1` (stereo not given), the MIC in experiment [1] was 4 µg/mL (≈ 8.97 µM); in experiment [2] (isolate MDR1, 216 h) it was 62 µg/mL (≈ 139 µM); in experiment [3] (isolate MDR2, 216 h), 125 µg/mL (≈ 280 µM).
Consider `Cc1c(CNCc2ccccc2)cc(-c2ccc(Cl)cc2)n1-c1ccc(Cl)cc1`, for which, in experiment [1], the MIC came out at 8 µg/mL (≈ 19 µM).

For the origin of these results see ChEMBL document CHEMBL3797154, “Design and Synthesis of 1-((1,5-Bis(4-chlorophenyl)-2-methyl-1H-pyrrol-3-yl)methyl)-4-methylpiperazine (BM212) and N-Adamantan-2-yl-N'-((E)-3,7-dimethylocta-2,6-dienyl)ethane-1,2-diamine (SQ109) Pyrrole Hybrid Derivatives: Discovery of Potent Antitubercular Agents Effective against …” (J Med Chem, 2016).
